# pCIP destab: lowers stability of the mouse p/CIP coactivator protein. AID 1984. decrease of EGFP signal, % at 10 µM. Q05BA5. hit rate 0.01% among 290,000. F442A p/CIP-EGFP cells, EGFP fluorescence, 16 h;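 active means EGFP signal decrease of at least 30% at 10 µM or well 3 SD below plate mean, unless failing retest; inactive means the rest, including hits failing retest or dose response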
# GASC-1 inh: human JMJD2C demethylase inhibition | Q9H3R0 | GST-JMJD2C(1-420) H3K9me3 demethylation, DELFIA europium | inhibition, % at 2.35 µM | hit rate 0.069% among 330,000 | AID 2099;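 active means more than half of a compound's replicate wells show inhibition beyond 50%, single wells judged on their own value; inconclusive means some, but no more than half, of replicates pass 50% inhibition; inactive means no replicate passes 50% inhibition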;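 further: signal counts dimethyl H3K9 product captured on neutravidin plate; 0% = median of DMSO wells and 100% = 0.3 times that DMSO median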
# VLA-4 inh: inhibition in a human VLA-4 binding assay; AID 2557; VLA-4 expressing cells, ligand binding flow cytometry; hit rate 0.2% among 330,000; P13612; inhibition, % (about 7 µM as worked out from the volumes in the protocol); in the data active means inhibition above about 50%
# Arr AP2 block: blocks beta-arrestin peptide binding to AP2 adaptin; AID 504490; inhibition, % at 10 µM; hit rate 0.31% among 340,000; FITC-arrestin peptide / GST-AP2 beads, flow cytometry; AP2 beta2 appendage carries R879A mutation;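 active means inhibition above a set limit, near 3 SD of compounds lacking own fluorescence, cut at about 54% in these data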;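 further: plate controls were DMSO wells for no effect and 5 µM unlabelled arrestin peptide for full effect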
#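 System: GST-AP2 R879A glutathione beads. Medium: PBS with 0.05% Tween 20 and 0.1% BSA. Also added: FITC-arrestin peptide, 50 nM. Incubation: 12 min plus 1 h, RT. Measured by: high-throughput flow cytometry of beads, ex 488, em 535 nm. Evaluation: percent drop in bead-associated FITC signal.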
# Arr-AP2 CP1: human beta-arrestin and AP2 interaction inhibition, cherry pick | hit rate 2% among 1,300 | shares compounds with Arr AP2 block | inhibition, % at 10 µM | GST-AP2 beads, FITC arrestin peptide binding, flow cytometry; GST-fused beta2-adaptin appendage, R879A mutant;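 active means inhibition above a set limit, roughly 3 SD of non-fluorescent compound noise, cut at about 38% in these data; inactive means inhibition at or below that limit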;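 further: loss of bead fluorescence from 50 nM FITC arrestin peptide bound to appendage; 0% = negative control wells and 100% = excess unlabelled arrestin peptide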
# GST GSH counter: counter-screen for beta-arrestin AP2 inhibitors: GST-GSH bead binding; shares compounds with Arr AP2 block; GST-fluorescein binding to GSH beads, fluorescence; inhibition, % at 10 µM; hit rate 2% among 1,300;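 active means inhibition above 50%, about 3 SD of the inhibition seen with non-fluorescent compounds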;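 further: fluorescein maleimide labelled GST captured on 4 micron glutathione beads; higher means more loss of bead fluorescence from quenching or blocked binding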
# Starred values were filed as active, the others as inactive; i = inactive; ? = inconclusive; · = not tested or not shown. Sampled rows, rich in hits. Any-hit rate of the full collection: about 0.57%.
SMILES,pCIP destab,GASC-1 inh,VLA-4 inh,Arr AP2 block,Arr-AP2 CP1,GST GSH counter
COc1cccc2c1cc1c(=O)n(CC(=O)NCCCN3CCN(C)CC3)nc(C)n12,5.8,-4.3,-2.9,59.4*,-6.2,1.9
CS(=O)(=O)N(CC(=O)Nc1ccccc1C(=O)NCCc1ccccc1)c1ccc2c(c1)OCCO2,-1.6,36.7,-4.2,11.2,·,·
O=c1c(Cc2c(F)cccc2Cl)c(O)ccn1CCCn1ccnc1,-0.1,1.6,25.3,62.7*,-2.6,-6.8
Cc1cc(C)n2nc(SCC(=O)Nc3ccc(O)cc3)nc2n1,-4.0,12.2,9.3,26.9,·,·
CCCS(=O)(=O)c1nc(S(=O)(=O)c2ccc(C)cc2)c(N2CCC(C(N)=O)CC2)s1,-2.8,0.8,-1.9,61.0*,-3.8,-6.2
NC(=O)CSc1nc2c(c(=O)n1-c1ccccc1)C1(CCCCC1)Cc1ccccc1-2,-4.1,4.4,17.8,62.7*,-9.9,-5.5
Cc1cccc(NS(=O)(=O)c2cccc(C(=O)NCC3(N4CCCCC4)CCCCC3)c2)c1,·,1.5,1.6,-10.4,-5.1,-3.4
Clc1ccc2c(N/N=C/c3cccnc3)ccnc2c1,14.5,7.3,-10.5,11.7,·,·
COc1ccc(-c2nn(-c3ccccc3)cc2C(=O)N(C)C)cc1,0.0,6.4,5.9,59.8*,-8.3,-7.2
O=C(O)/C=C/C(=O)NNC(=O)c1ccc(Cl)cc1Cl,-17.7,1.1,10.8,19.7,·,·
Cc1ccc(C(=O)OCC(=O)N2CCCC2)cc1,-5.4,23.2,3.7,63.7*,6.5,-1.2
COc1cc2c(cc1OC)C(c1cccc(OC)c1OC)CC(=O)N2 (stereo not drawn),-6.5,-4.8,11.7,-0.7,·,·
CCOc1ncccc1C(=O)Nc1cccc(S(=O)(=O)N2CCCCC2)c1,·,-9.8,-4.1,19.2,-4.5,-1.2
CC1CCN(S(=O)(=O)N2CCC(C(=O)NC3CCCC3)CC2)CC1,4.3,28.3,18.0,-5.6,·,·
CCOc1ncccc1C(=O)Nc1cc(S(=O)(=O)N2CCCCC2)ccc1C,·,17.1,19.4,3.6,6.8,5.9
O=C(CN1CCOCC1)Nc1ccc(Cl)cn1,2.7,-1.2,-3.3,54.2*,9.9,7.7
CCn1cc(/C=C(\NC(=O)c2ccccc2)C(=O)N2CCOCC2)c2ccccc21,-6.1,-6.3,·,55.3*,3.0,-2.6
COC(=O)c1ccc(C(=O)Nc2ccc(C(C)C)cc2N)cc1,12.0,-20.3,3.6,56.6*,14.8,-1.6
COc1ccc(-c2cc(C(=O)Nc3c(C)n(C)n(-c4ccccc4)c3=O)c3ccccc3n2)cc1OC,8.9,-12.9,4.4,56.5*,-9.7,-2.9
CC(C)CCNC(=O)NC(=O)CSc1ccc(S(=O)(=O)N2CCOCC2)cn1,·,3.7,-1.7,25.4,·,·
Cc1noc(C)c1S(=O)(=O)N(CC(=O)Nc1ccc2c(c1)OCO2)c1ccc(C(C)C)cc1,0.0,·,-21.1,3.1,·,·
CCNc1ccc(C(=O)OC(C(=O)NC(N)=O)C(C)C)cc1[N+](=O)[O-] (stereo not drawn),-3.1,-8.0,18.7,-18.8,·,·
COCCCNC(=O)c1cccc(S(=O)(=O)N2CC3(C)CC2CC(C)(C)C3)c1 (stereo not drawn),·,5.7,1.1,12.6,·,·
COc1ccc(NS(=O)(=O)c2cccc(C(=O)NCC3(N4CCCCC4)CCCCC3)c2)cc1,·,0.2,10.1,-18.7,11.6,5.9
O=C(NNc1cccc(Cl)n1)c1ccccc1CC[N+](=O)[O-],1.3,-1.4,8.6,55.1*,4.1,-6.6
SMILES,pCIP destab,GASC-1 inh,VLA-4 inh,Arr AP2 block,Arr-AP2 CP1,GST GSH counter
COc1ccc(NS(=O)(=O)c2cccc(C(=O)NCC(c3ccco3)N3CCCCC3)c2)cc1 (stereo not drawn),·,-2.2,0.7,59.3*,27.2,-4.1
Cc1ccc(NC(=O)Cn2ncn3c(cc4ccccc43)c2=O)cc1F,5.0,-0.8,26.1,66.2*,0.2,-3.7
CCN=C(NCC)SC1CC(=O)N(c2cccc(OC)c2)C1=O (stereo not drawn),-4.8,6.1,14.8,0.1,·,·
CC(c1nnc(SCC(=O)N(C)C2CCS(=O)(=O)C2)n1-c1ccccc1)N(C)C (stereo not drawn),·,1.8,18.1,12.6,·,·
COc1cc(NS(=O)(=O)c2ccc(NC(C)=O)cc2)ncn1,-8.3,-2.7,7.8,6.4,·,·
Cc1cccc(NC(=S)N2CCN(S(=O)(=O)c3cccc(F)c3)CC2)c1,-4.6,1.1,-2.5,5.9,·,·
CCOc1ccc(OCCC(=O)Nc2ccc3c(c2)OCO3)cc1,·,-2.5,23.2,3.4,-0.6,-2.7
Cc1cc(C)c(NC(=O)CSc2nnc(SCC(=O)Nc3c(C)cc(C)cc3C)n2N)c(C)c1,-9.7,-5.7,15.0,90.8*,-7.9,-8.8
COc1ccc(C)cc1N(C(=O)c1snc(C(N)=O)c1N)C(C(=O)NC1CCCCC1)c1ccc(C)o1 (stereo not drawn),9.8,-12.5,·,72.0*,2.3,-1.5
Nc1nc(=S)ss1,·,·,·,27.6,·,·
CCOC(=O)c1ccc2c(c1)sc(=NC(=O)c1ccco1)n2CCOC,-6.9,-3.9,10.0,-0.3,·,·
COc1ccc(NS(=O)(=O)c2cccc(C(=O)NCC3(N4CCOCC4)CCCCC3)c2)cc1,-6.0,-19.5,0.6,-9.4,9.1,-5.6
Cc1cc(C)cc(NC(=O)CSc2nc3nc(C)cc(C)n3n2)c1,·,-2.4,6.7,67.6*,-7.3,4.7
O=C(COc1ccc(Cl)cc1)Nc1nc(-c2ccc(S(=O)(=O)N3CCOCC3)cc2)cs1,-5.2,-5.7,-0.1,-1.0,·,·
O=C(N/N=C/c1cc2ccccc2nc1Cl)c1ccncc1,-4.9,-1.5,20.7,2.6,·,·
Cc1[nH]c(=O)[nH]c(=O)c1/C=N/NC(=O)[C@H](C)NC(=O)OC(C)(C)C,-3.7,30.0,-7.4,12.6,·,·
CCOc1ccc(OCCN2CCCCC2)cc1,-4.0,7.1,4.2,-5.9,·,·
CCOc1ccc(NS(=O)(=O)c2cccc(C(=O)NCC3(N(C)C)CCCCC3)c2)cc1,·,·,·,-4.7,5.3,-12.3
CCc1nnc(SCC(=O)Nc2ccc(C(C)=O)cc2)nc1CC,-8.8,13.5,9.3,82.7*,17.9,1.4
Cc1ccc(S(=O)(=O)N2CCCCC2)cc1NC(=O)c1cc(=O)[nH]c2ccccc12,·,5.7,4.8,67.1*,2.5,-2.6
CCOc1ccc(C(=O)NCC(=O)NNC(=O)C2COc3ccccc3O2)cc1OCC (stereo not drawn),·,3.3,28.6,65.1*,1.4,-20.5
Cc1nc(-c2ccccc2)c(Cc2ccccc2O)c(=O)[nH]1,6.6,-0.7,6.3,-5.3,·,·
CCOC(=O)CC1CCCCN1Cc1cn(C)nc1-c1ccc2c(c1)OCCO2 (stereo not drawn),-23.0,-9.4,-6.0,41.9,·,·
Cc1nn(S(=O)(=O)c2ccc(C(C)C)cc2)c(C)c1S(=O)(=O)N1CCOCC1,-2.8,6.5,5.4,25.6,·,·
Cc1ccccc1CC(=O)Nc1ccc2c(c1)CCC2,7.0,-22.6,17.6,59.5*,-1.7,-1.3
Clc1ccc(-c2csc(N/N=C/c3ccc4c(c3)OCO4)n2)cc1,-0.3,0.8,8.0,79.1*,-2.5,1.2

# High-throughput results: PubChem BioAssay, several laboratories
